From ChEMBL document CHEMBL2010778, “Thiadiazoles as new inhibitors of diacylglycerol acyltransferase type 1” (Bioorg Med Chem Lett, 2012)
pIC50: −log10 of the molar value.

Assays:
[1] = target: T1, Diacylglycerol O-acyltransferase 1 (Homo sapiens, UniProt O75907); experiment: Inhibition of human recombinant DGAT1 expressed in baculovirus infected Sf9 cells after 60 mins by scintillation counting method
T1 sequence (O75907 whole entry): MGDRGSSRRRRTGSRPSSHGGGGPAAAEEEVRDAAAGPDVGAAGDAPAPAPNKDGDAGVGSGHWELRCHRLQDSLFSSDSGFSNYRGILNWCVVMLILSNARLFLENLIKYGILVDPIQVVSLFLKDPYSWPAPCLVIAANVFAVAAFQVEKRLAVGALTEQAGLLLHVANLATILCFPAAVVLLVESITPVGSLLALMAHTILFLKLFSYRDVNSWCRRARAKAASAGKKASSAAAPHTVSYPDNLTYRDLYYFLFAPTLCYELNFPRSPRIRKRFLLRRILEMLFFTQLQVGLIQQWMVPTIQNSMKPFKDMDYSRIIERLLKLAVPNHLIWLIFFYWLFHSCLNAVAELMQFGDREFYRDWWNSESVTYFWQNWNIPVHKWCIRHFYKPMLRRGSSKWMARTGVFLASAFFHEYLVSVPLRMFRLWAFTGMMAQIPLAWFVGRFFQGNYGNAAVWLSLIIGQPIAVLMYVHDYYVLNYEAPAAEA

[2] = Permeability across human Caco2 cell membrane; format: ADME, cell-based; conditions: Caco-2, read-out: permeability
[3] = Metabolic stability in human hepatic microsomes assessed as compound metabolism after 20 mins; format: ADME; conditions: liver microsomes, read-out: Drug metabolism
Procedure, shortened: (§1)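 Compound was incubated for 20 min with human or mouse hepatic microsomal fraction. % liability is the disappearance of parent compound at the end of the incubation.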

[4] = Metabolic stability in mouse hepatic microsomes assessed as compound metabolism after 20 mins; format: ADME; conditions: liver microsomes, read-out: Drug metabolism; procedure, shortened: as §1
Mus musculus = experiment: Antihyperlipidemic activity in C57BL/6J mouse assessed as inhibition of rise in plasma triglyceride level at 1 mg/kg, po administered 1 hr before lipid challenge; format: functional
Procedure, shortened: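 Fasted male C57Bl/6J mice (n = 10/group) were dosed orally at 1 mg/kg in 0.5% methylcellulose/1% DMSO (10 mL/kg), 1 h before a 100 µL corn oil or water bolus. Blood was taken by intracardiac puncture under isoflurane 1 h after the challenge, and plasma triglycerides were measured with a commercial kit. Inhibition of the TG rise was assessed against vehicle by one-way ANOVA with Dunnett test.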

[5] = Plasma concentration in C57BL/6J mouse at 1 mg/kg, po administered 1 hr before lipid challenge measured after 1 hr post dose; format: ADME, organism-based; set-up: dose 1 mg/kg, route oral

| pIC50 [1] | Papp [2] [×10⁻⁶ cm/s] | metabolised at 20 min [3] [%] | metabolised at 20 min [4] [%] | concentration at 1 h [5] [ng/mL] | SMILES | inhibition in vivo at 1 mg/kg (Mus musculus) [%] |
| --- | --- | --- | --- | --- | --- | --- |
| – | 12 | 1 | 10 | – | O=C(O)C[C@H]1CC[C@H](c2ccc(C(=O)Nc3nnc(Cc4cccc(F)c4)s3)cc2)CC1 | 107 |
| – | 11.2 | 0 | 5 | 79.1 | O=C(O)C[C@H]1CC[C@H](c2ccc(C(=O)Nc3nnc(Cc4ccccc4)s3)cc2)CC1 | 95 |
| – | 8 | 6 | 14 | – | O=C(O)C[C@H]1CC[C@H](c2ccc(C(=O)Nc3nnc(Cc4cccc(Cl)c4)s3)cc2)CC1 | 101 |
| – | 7.5 | 0 | 4 | – | O=C(O)C[C@H]1CC[C@H](c2ccc(C(=O)Nc3nnc(Cc4ccccc4F)s3)cc2)CC1 | 120 |

The remaining lines, values behind:

| SMILES | pIC50 [1] | Papp [2] [×10⁻⁶ cm/s] | metabolised at 20 min [3] [%] | metabolised at 20 min [4] [%] | concentration at 1 h [5] [ng/mL] | inhibition in vivo at 1 mg/kg (Mus musculus) [%] |
| --- | --- | --- | --- | --- | --- | --- |
| O=C(O)CC1CCC(c2ccc(Nc3nnc(Cc4ccccc4)s3)cc2)CC1 (mixture of isomers) | < 5.00 | – | – | – | – | – |
| CC(C)[C@H](NC(=O)c1ccc(-c2ccc(Nc3nnc(Cc4ccccc4)s3)cc2)cc1)C(=O)O | – | 0.04 | – | – | – | – |
| CS(=O)(=O)c1nnc(NC(=O)c2ccc([C@H]3CC[C@H](CC(=O)O)CC3)cc2)s1 | < 5.00 | – | – | – | – | – |
| CN(C(=O)c1ccc([C@H]2CC[C@H](CC(=O)O)CC2)cc1)c1nnc(Cc2ccccc2)s1 | < 5.00 | – | – | – | – | – |
